Screening results: PubChem BioAssay, several laboratories
The full list was thinned out, with hits kept by preference.
ABCB1 inh – blocks JC-1 efflux by human ABCB1 transporter | actives 0.067% (n = 190,000) | CCRF-Adr cells, flow cytometry | inhibition, % at 6.6 µM | AID 1326 | P08183; in the data active means inhibition above about 40%;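 further: 0% = vehicle and 100% = reference inhibitor; higher value means more JC-1 retained so stronger ABCB1 efflux block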
L major viab – reduces viability of Leishmania major promastigotes | resazurin fluorescence viability | inhibition, % at 10 µM | actives 9% (n = 200,000) | AID 1063;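 further: promastigotes grown with compound for 44 hours at 28 °C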
PKD1 inh – PKD1 (human) kinase inhibition | AID 797 | actives 0.056% (n = 200,000) | inhibition, % (no concentration beside the values) | PKD1 kinase fluorescence polarization assay
Target sequence (Q15139 whole entry, looked up): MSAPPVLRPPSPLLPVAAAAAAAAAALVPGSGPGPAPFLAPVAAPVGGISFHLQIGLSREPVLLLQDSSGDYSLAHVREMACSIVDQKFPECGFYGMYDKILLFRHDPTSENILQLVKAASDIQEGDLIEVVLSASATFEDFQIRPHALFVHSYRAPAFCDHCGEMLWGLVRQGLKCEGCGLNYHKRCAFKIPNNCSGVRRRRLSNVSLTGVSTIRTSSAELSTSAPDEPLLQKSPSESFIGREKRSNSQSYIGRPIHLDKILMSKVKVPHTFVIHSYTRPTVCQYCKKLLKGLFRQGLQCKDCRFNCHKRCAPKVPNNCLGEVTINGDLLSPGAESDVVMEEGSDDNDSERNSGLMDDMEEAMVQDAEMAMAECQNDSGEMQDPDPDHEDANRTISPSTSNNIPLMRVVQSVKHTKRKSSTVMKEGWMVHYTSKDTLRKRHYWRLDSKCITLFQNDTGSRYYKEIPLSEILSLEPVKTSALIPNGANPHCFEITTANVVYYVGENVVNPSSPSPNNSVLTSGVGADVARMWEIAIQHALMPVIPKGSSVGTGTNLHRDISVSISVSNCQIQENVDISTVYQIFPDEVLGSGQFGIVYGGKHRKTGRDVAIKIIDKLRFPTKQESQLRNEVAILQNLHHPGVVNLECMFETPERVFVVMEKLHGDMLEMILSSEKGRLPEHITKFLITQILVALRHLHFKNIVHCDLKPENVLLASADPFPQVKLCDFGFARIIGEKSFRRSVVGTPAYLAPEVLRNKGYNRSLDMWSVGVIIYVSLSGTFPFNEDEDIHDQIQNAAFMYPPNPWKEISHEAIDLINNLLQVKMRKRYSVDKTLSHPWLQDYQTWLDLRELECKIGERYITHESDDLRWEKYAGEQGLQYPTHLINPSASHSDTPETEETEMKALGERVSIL
Avidin bead fluor – compound fluoresces at 488/530 nm on avidin beads; compound fluorescence 488/530 nm, flow cytometry; active compounds read high; actives 0.38% (n = 220,000); fluorescence (KMESF) at 10 µM; in the data active means fluorescence above about 47
ABCG2 inh – human ABCG2 inhibition, ABCB1 as counter-screen. AID 1325. inhibition, % at 6.6 µM. actives 0.1% (n = 190,000). IgMXP3 cells, JC-1 efflux, flow cytometry;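 active means inhibition above 80%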;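 further: 0% = DMSO and 100% = nicardipine control wells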
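Test system: ABCG2 IgMXP3 and barcoded ABCB1 CCRF-Adr cell mix; Schedule: cells with compound and JC-1, 10 min at 25 °C, rotating, no wash; Technique: flow cytometry of retained JC-1 fluorescence; Measure: % inhibition of efflux relative to nicardipine and DMSO; Controls: nicardipine high and DMSO low controls.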
GSH bead fluor – compound fluoresces at 488/530 nm on GSH beads. GSH beads flow cytometry, compound fluorescence 488/530 nm; active compounds read high. fluorescence (KMESF) at 10 µM. actives 0.25% (n = 190,000); in the data active means fluorescence above about 89;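 further: glutathione beads carrying GST-tagged Bcl family fusion proteins plus one bare bead set; values are compound well signal with DMSO vehicle wells as background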
Numbers without * were called inactive. Unless noted, no stated cut-off is given here; in the data, active means inhibition above about 50%; inactive means the rest.

`Cc1cc(C)c(S(=O)(=O)NCC(=O)NCc2ccco2)c(C)c1` gave ABCB1 inh 0.5, L major viab 2.5, PKD1 inh 7.3, Avidin bead fluor 10, ABCG2 inh 0.2 and GSH bead fluor 9.
`CCOC(=O)c1cnc2ccc(C(=O)OC)cc2c1Nc1ccc2c(c1)OCCO2` gave ABCB1 inh 1.7, L major viab -0.4, PKD1 inh -2.7, Avidin bead fluor 19, ABCG2 inh 5.9 and GSH bead fluor 10.
COc1ccc([N+](=O)[O-])cc1N(CC(O)CN1CCCCC1)S(=O)(=O)c1ccccc1 (centres undefined) was read as ABCB1 inh -0.1, L major viab 81.8*, PKD1 inh -0.5, Avidin bead fluor 10, ABCG2 inh 0.1 and GSH bead fluor 18.
`CN(C)S(=O)(=O)N1CCN(CC(O)COc2ccc(C(=O)c3ccccc3)cc2)CC1` (centres undefined) gave ABCB1 inh 0.5, L major viab 93.2*, PKD1 inh -1.4, Avidin bead fluor 23, ABCG2 inh 18.7 and GSH bead fluor 25.
OC(COc1ccc(C2C=CCC2)cc1)CN1CCCCC1 (centres undefined) was read as ABCB1 inh 0.2, L major viab 97.0*, PKD1 inh 4.8, Avidin bead fluor 5, ABCG2 inh 0.0 and GSH bead fluor 27.
Screening O=C(/C=C/c1ccco1)Nc1nc(-c2ccccc2)cs1 returned ABCB1 inh 0.4, L major viab 44.8, PKD1 inh -6.8, Avidin bead fluor 10, ABCG2 inh 5.8 and GSH bead fluor 5.
`Cc1cc(CN2CCOCC2)c(O)c(C2(C)CCCCC2)c1` gave ABCB1 inh 3.0, L major viab 55.9*, PKD1 inh -6.8, Avidin bead fluor 18, ABCG2 inh 2.0 and GSH bead fluor 25.
COc1cccc(-c2csc(N3CCN(C(=S)Nc4ccccc4OC)CC3)n2)c1 was read as ABCB1 inh 0.6, L major viab 93.5*, PKD1 inh -15.7, Avidin bead fluor 10, ABCG2 inh 1.7 and GSH bead fluor 23.
Screening Cn1c(=O)[nH]c(Nc2ccccc2)c([N+](=O)[O-])c1=O returned ABCB1 inh -0.1, L major viab -5.0, PKD1 inh -1.9, Avidin bead fluor 8, ABCG2 inh 1.3 and GSH bead fluor 14.
For CCCCC(O)(CCN1CCOCC1)c1ccc(Cl)cc1 (centres undefined) the results were ABCB1 inh 0.4, L major viab 76.3*, PKD1 inh -2.5, Avidin bead fluor 38, ABCG2 inh 0.2 and GSH bead fluor 16.
`CN(C)/C=C(\C#N)C(=O)N/N=C/c1ccccc1` gave ABCB1 inh 0.2, L major viab -4.8, PKD1 inh 5.4, Avidin bead fluor 26, ABCG2 inh 2.4 and GSH bead fluor 10.
`CC(NC(=S)Nc1ccccc1C(F)(F)F)C1CC2CCC1C2` (centres undefined) gave ABCB1 inh -0.1, L major viab 35.4, PKD1 inh -0.1, Avidin bead fluor 8, ABCG2 inh 0.0 and GSH bead fluor 21.
Screening CC(=O)c1c(N)c(C#N)c(C)n1-c1ccc(Br)cc1 returned ABCB1 inh 0.4, L major viab 1.6, PKD1 inh -8.4, Avidin bead fluor 18, ABCG2 inh 0.1 and GSH bead fluor 33.
For O=C(COC(=O)c1cccnc1)Nc1ccccc1 the results were ABCB1 inh 0.1, L major viab -5.1, PKD1 inh -6.0, Avidin bead fluor 7, ABCG2 inh 0.6 and GSH bead fluor 14.
OC(COc1ccc(CNCCc2ccccc2F)cc1)CN1CCCCC1 (centres undefined) was read as ABCB1 inh 0.8, L major viab 78.5*, PKD1 inh -0.3, Avidin bead fluor 3, ABCG2 inh 2.9 and GSH bead fluor 10.
Screening OC(CSc1c(Cl)cccc1Cl)CN1CCN(c2ccc(F)cc2)CC1 (centres undefined) returned ABCB1 inh 0.5, L major viab 62.6*, PKD1 inh 2.7, Avidin bead fluor 8, ABCG2 inh 2.6 and GSH bead fluor 49.
O=C1NC(c2ccccc2)=C(c2nc3ccccc3s2)C(c2ccc(O)cc2)N1 (centres undefined) was read as ABCB1 inh 0.1, L major viab 80.8*, PKD1 inh 2.5, Avidin bead fluor 7, ABCG2 inh 11.2 and GSH bead fluor 20.
Cc1cnc(C(=O)OCc2ccc(COC(=O)c3cnc(C)cn3)cc2)cn1 was read as ABCB1 inh 0.3, L major viab -11.1, PKD1 inh -9.5, Avidin bead fluor 69*, ABCG2 inh 2.2 and GSH bead fluor 7.
For CCCOc1ccc(N2CC(C(=O)Nc3ccc(N4CCOCC4)cc3)CC2=O)cc1 (centres undefined) the results were ABCB1 inh 0.6, L major viab -5.6, PKD1 inh -2.0, Avidin bead fluor 5, ABCG2 inh 2.7 and GSH bead fluor 56.
Cc1cccc(OCc2n(CC(=O)OC3CC(C)CCC3C(C)C)c3ccccc3[n+]2C)c1 (centres undefined) was read as ABCB1 inh 0.7, L major viab 100.5*, PKD1 inh -5.5, Avidin bead fluor 12, ABCG2 inh 1.3 and GSH bead fluor 11.
Screening Cc1ccccc1C(=O)NC1CCN(CC(=O)Nc2ccc3c(c2)OCCO3)CC1 returned ABCB1 inh 0.6, L major viab 90.2*, PKD1 inh -3.2, Avidin bead fluor 5, ABCG2 inh 2.9 and GSH bead fluor 22.
C/C(CC(=O)Nc1ccc(F)cc1)=N\NC(=O)COc1ccccc1 was read as ABCB1 inh -0.2, L major viab -4.8, PKD1 inh -2.9, Avidin bead fluor 4, ABCG2 inh 0.0 and GSH bead fluor 12.
COc1ccc(NS(=O)(=O)c2ccc3c(c2)NC(=O)CO3)cc1 was read as ABCB1 inh -0.1, L major viab -6.7, PKD1 inh 4.0, Avidin bead fluor 10, ABCG2 inh -1.4 and GSH bead fluor 13.
Cc1ccc(CSc2nnc(-c3ccc4c(c3)OCO4)o2)cc1 was read as ABCB1 inh 0.5, L major viab -1.2, PKD1 inh 2.2, Avidin bead fluor 13, ABCG2 inh 1.5 and GSH bead fluor 20.
Screening COc1ccccc1N1CCN(CC(=O)Nc2ccc(CN3CCCCC3)cc2)CC1 returned ABCB1 inh 0.9, L major viab 64.0*, PKD1 inh -13.6, Avidin bead fluor 10, ABCG2 inh 1.4 and GSH bead fluor 24.
For Nc1ccc(CN2CCOCC2)cc1 the results were ABCB1 inh 0.3, L major viab -6.8, PKD1 inh -2.3, Avidin bead fluor 13, ABCG2 inh 2.1 and GSH bead fluor 8.
CCCCNC(=O)CSc1nc2cc3c(cc2c(=O)n1CCC(=O)NCCc1ccc(OC)c(OC)c1)OCO3 was read as ABCB1 inh 0.5, L major viab 51.9*, PKD1 inh -2.0, Avidin bead fluor 10, ABCG2 inh 2.9 and GSH bead fluor 60.
COc1ccc(Cl)cc1NC(=O)C12CCC(C)(C(=O)O1)C2(C)C (centres undefined) was read as ABCB1 inh 1.3, L major viab 6.5, PKD1 inh -16.5, Avidin bead fluor 30, ABCG2 inh 5.2 and GSH bead fluor 15.
